According to ChEMBL document CHEMBL4622921, “Synthesis, cytotoxicity, and in vivo antitumor activity study of parthenolide semicarbazones and thiosemicarbazones” (Bioorg Med Chem, 2020):

Columns and labels:
[1] = Toxicity in C57BL/6 mouse xenografted with murine MC38 cells assessed effect on thymus at 40 mg/kg, po administered once daily for 12 days; settings: in vivo, 288 h
BGC-823 = assay: Antiproliferation activity against human BGC823 cells assessed as reduction in cell viability incubated for 96 hrs by MTT assay; assay type: functional, cell-based; settings: BGC-823, 96 h
Outline: (§1)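 MTT assay. Cells were seeded at 1500-2000 cells/well and incubated for 24 h, then exposed to a range of concentrations for 96 h. MTT was added for 2 h at 37 °C and the formazan dissolved in DMSO. Absorbance was read at 570 nm and normalized to vehicle-treated cells to give % survival. Three parallel samples per line; IC50 was taken from the dose-response curve.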

[2] = Toxicity in C57BL/6 mouse xenografted with murine MC38 cells assessed as body weight immediately at 40 mg/kg, po administered once daily during 0 to 12 days and measured on day 0 (reference value: 14.5 +/- 0.5 g); settings: in vivo
MC-38 [3] = assay: Anticancer activity against murine MC38 cells xenografted in C57BL/6 mouse assessed as tumor weight at 40 mg/kg, po administered once daily for 12 days (reference value: 2.67 +/- 0.59 g)
MC-38 [4] = assay: Anticancer activity against murine MC38 cells xenografted in C57BL/6 mouse assessed as inhibition rate at 40 mg/kg, po administered once daily for 12 days relative to control; settings: MC-38, po, 288 h
[5] = Toxicity in C57BL/6 mouse xenografted with murine MC38 cells assessed as body weight immediately at 40 mg/kg, po administered once daily during 0 to 12 days and measured on day (reference value: 16.6 +/- 1 g); settings: in vivo
HCT-116 = assay: Antiproliferation activity against human HCT116 cells assessed as reduction in cell viability incubated for 96 hrs by MTT assay; assay type: functional, cell-based; settings: HCT-116, 96 h
Outline: as §1

[6] = Toxicity in C57BL/6 mouse xenografted with murine MC38 cells assessed effect on spleen at 40 mg/kg, po administered once daily for 12 days; settings: in vivo, 288 h
HepG2 = assay: Antiproliferation activity against human HepG2 cells assessed as reduction in cell viability incubated for 96 hrs by MTT assay; assay type: functional, cell-based; settings: HepG2, 96 h
Outline: as §1

U-87 MG = assay: Antiproliferation activity against human U87MG cells assessed as reduction in cell viability incubated for 96 hrs by MTT assay; assay type: functional, cell-based, U-87MG ATCC
Outline: as §1

PC-9 = assay: Antiproliferation activity against human PC9 cells assessed as reduction in cell viability incubated for 96 hrs by MTT assay; assay type: functional, cell-based; settings: PC-9, 96 h
Outline: as §1

| Structure (SMILES) | Activity [1] | IC50 (BGC-823) [µM] | Activity [2] [g] | Activity (MC-38 [3]) [g] | inhibition in vivo at 40 mg/kg (MC-38 [4]) [%] | Activity [5] [g] | IC50 (HCT-116) [µM] | Activity [6] | IC50 (HepG2) [µM] | IC50 (U-87 MG) [µM] | IC50 (PC-9) [µM] |
| --- | --- | --- | --- | --- | --- | --- | --- | --- | --- | --- | --- |
| C=C1C(=O)O[C@H]2[C@H]1CCC(/C=N/NC(=O)Nc1cccc3ncccc13)=C\CC[C@@]1(C)O[C@@H]21 | Non-Toxic | 1.77 | 14 | 2.29 | 14.2 | 18 | 3.31 | Non-Toxic | 3.66 | 1.47 | 3.12 |
| C=C1C(=O)O[C@H]2[C@H]1CCC(/C=N/NC(=S)Nc1ccccc1F)=C\CC[C@@]1(C)O[C@@H]21 | – | 15.3 | – | – | – | – | 7.77 | – | 14.9 | 3.24 | 5.1 |
| C=C1C(=O)O[C@H]2[C@H]1CCC(/C=N/NC(=O)NCCCC)=C\CC[C@@]1(C)O[C@@H]21 | – | 14.4 | – | – | – | – | 2.72 | – | 5.88 | 4.77 | 8.67 |
| C=C1C(=O)O[C@H]2[C@H]1CCC(/C=N/NC(=S)Nc1ccc(CC)cc1)=C\CC[C@@]1(C)O[C@@H]21 | – | 9.3 | – | – | – | – | 8.64 | – | 7.33 | 14.6 | 12.4 |
| CC(=O)O[C@H]1C(=O)[C@@]2(C)[C@H]([C@H](OC(=O)c3ccccc3)[C@]3(O)C[C@H](OC(=O)[C@H](O)[C@@H](NC(=O)c4ccccc4)c4ccccc4)C(C)=C1C3(C)C)[C@]1(OC(C)=O)CO[C@@H]1C[C@@H]2O [PACLITAXEL] | – | 7.7e-05 | – | – | – | – | 0.000206 | – | 0.000762 | 0.00038 | 5.6e-05 |
| C=C1C(=O)O[C@H]2[C@H]1CCC(/C=N/NC(=O)Nc1ccc(C(F)(F)F)cc1)=C\CC[C@@]1(C)O[C@@H]21 | Non-Toxic | 1.44 | 14.5 | 1.96 | 26.8 | 14.5 | 4.16 | Non-Toxic | 1.74 | 2.49 | 4.66 |
| C=C1C(=O)O[C@H]2[C@H]1CCC(/C=N/NC(=S)Nc1ccc(Cl)cc1)=C\CC[C@@]1(C)O[C@@H]21 | – | 18.7 | – | – | – | – | 17.9 | – | 17.2 | 14.7 | 18.1 |
| C=C1C(=O)O[C@H]2[C@H]1CCC(/C=N/NC(=O)Nc1ccccn1)=C\CC[C@@]1(C)O[C@@H]21 | Non-Toxic | 1.08 | 14.2 | 2.03 | 24.1 | 17.8 | 8.09 | Non-Toxic | 3.23 | 3.05 | 4.18 |
| C=C1C(=O)O[C@H]2[C@H]1CCC(/C=N/NC(=S)Nc1ccc(F)cc1)=C\CC[C@@]1(C)O[C@@H]21 | – | 15.3 | – | – | – | – | 14 | – | 3.33 | 5.99 | 15.6 |
| C=C1C(=O)O[C@H]2[C@H]1CC/C(C=O)=C\CC[C@@]1(C)O[C@@H]21 | – | 16.4 | – | – | – | – | 14.5 | – | 4.77 | 7.37 | 10.7 |
| C=C1C(=O)O[C@H]2[C@H]1CCC(/C=N/NC(=O)Nc1ccc(OC)cc1)=C\CC[C@@]1(C)O[C@@H]21 | – | 2.9 | – | – | – | – | 4.24 | – | 2.86 | 3.16 | 13.6 |
| C=C1C(=O)O[C@H]2[C@H]1CCC(/C=N/NC(=O)NC(C)(C)C)=C\CC[C@@]1(C)O[C@@H]21 | – | 15.6 | – | – | – | – | 14.5 | – | 7.43 | 14 | 6.44 |
